# Source: PubChem BioAssay
# hK5 inh = blocks human kallikrein 5 protease activity. Q9Y337. AID 873. inhibition, % at 5 µM. 210,000 tested, 0.59% active. recombinant hK5, fluorogenic AMC substrate cleavage;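 active means inhibition of 40% or more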;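 further: 0% = enzyme controls without compound and 100% = no-enzyme blanks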
# Calpain2 inh = blocks pig calpain II enzyme activity; purified calpain II, fluorogenic peptide substrate, 30 min; inhibition, % at 16 µM; 220,000 tested, 0.37% active; AID 1236;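 active means inhibition above about 50%, limit read from the data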
# Thrombin inh = thrombin (human) inhibition. P00734. 220,000 tested, 0.26% active. alpha-thrombin, Boc-VPR-AMC fluorogenic substrate cleavage. inhibition, % at 5 µM;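 active means inhibition at or above 40%; inactive means inhibition below 40%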;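 further: 0% = enzyme with no compound and 100% = wells without enzyme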
#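 Material: human alpha-thrombin protein. Incubation: reaction at ambient temperature. Technique: fluorescence of released AMC, ex 355 nm, em 460 nm. Control set: no-compound enzyme wells and no-enzyme blanks. Also added: Boc-VPR-AMC substrate, 15 µM final. Buffer or medium: pH 7.5 Tris (50 mM) with NaCl 150 mM, Tween 20 0.05%.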
# FXIIa inh = blocks human coagulation factor XIIa protease activity; P00748; purified FXIIa, Boc-QGR-AMC fluorogenic substrate, 2 h; inhibition, % at 5 µM; 220,000 tested, 0.3% active; AID 800; in the data active means inhibition above about 40%;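 further: 0% = enzyme with no compound and 100% = blank without enzyme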
# Target sequence (P00748 20-372 limits assumed): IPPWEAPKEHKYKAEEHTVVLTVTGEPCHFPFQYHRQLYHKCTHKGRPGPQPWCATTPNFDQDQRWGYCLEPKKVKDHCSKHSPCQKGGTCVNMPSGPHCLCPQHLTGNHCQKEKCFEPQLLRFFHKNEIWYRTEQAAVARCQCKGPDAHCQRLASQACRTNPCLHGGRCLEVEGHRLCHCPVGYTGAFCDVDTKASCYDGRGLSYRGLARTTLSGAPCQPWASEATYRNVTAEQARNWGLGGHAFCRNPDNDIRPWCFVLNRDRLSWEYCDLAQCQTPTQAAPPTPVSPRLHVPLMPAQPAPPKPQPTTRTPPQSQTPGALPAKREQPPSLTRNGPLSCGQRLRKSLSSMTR
# Target sequence (P00748 373-615 limits assumed): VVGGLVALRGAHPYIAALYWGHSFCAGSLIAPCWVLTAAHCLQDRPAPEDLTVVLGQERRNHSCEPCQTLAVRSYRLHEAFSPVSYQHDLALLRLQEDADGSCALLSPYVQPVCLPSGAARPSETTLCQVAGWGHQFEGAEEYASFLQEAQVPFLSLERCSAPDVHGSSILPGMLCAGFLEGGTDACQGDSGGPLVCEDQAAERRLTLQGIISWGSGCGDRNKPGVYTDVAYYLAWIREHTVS
# FXIa inh 1536 = inhibitors of human coagulation factor XIa. P03951. purified FXIa, Boc-Glu-Ala-Arg-AMC fluorogenic substrate. inhibition, % at 5 µM. 220,000 tested, 0.14% active. AID 798;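 active means inhibition of at least 40%; inactive means inhibition below 40%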;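 further: fluorescence of freed AMC excited at 355 nm; 0% = enzyme without compound and 100% = no enzyme blank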
# Starred values were filed as active, the others as inactive; . = not tested or not shown. Only some compounds are listed: those with a hit (about 1.4% of all), similar ones and a draw of the others.
SMILES,hK5 inh,Calpain2 inh,Thrombin inh,FXIIa inh,FXIa inh 1536
Cc1sc(NC(=O)CSc2nnnn2C2CCCC2)c(C#N)c1C,-9,17,-10,44*,20
Cc1ccc(/S(C)=N/S(=O)(=O)c2ccc(C)cc2)cc1 (centres undefined),21,3,23,26,17
CC(=O)Nc1ccc(-c2csc(NCc3ccco3)n2)cc1,-6,-21,3,15,10
CCN(CC)S(=O)(=O)c1cc(C(=O)Nc2nncs2)c(Cl)cc1Cl,62*,20,15,3,3
Cc1ccc(OCc2nnc(SCC(=O)O)n2N)cc1,-23,23,3,45*,30
Cc1ccc2nc(NC(=O)CN(C)S(=O)(=O)c3cccc4nsnc34)sc2c1,34,53*,20,7,7
CCOC(=O)c1ccc(CC(=O)c2ccc(O)c(O)c2O)o1,.,58*,0,12,3
CCn1c(CN2CCN(Cc3ccc(C)cc3)C(CCO)C2)nc2ccccc21 (centres undefined),16,2,-4,6,0
C=CCn1c(C)cc(C(=O)COC(=O)/C=C/c2cccc(OC)c2)c1C,11,12,-6,3,0
O=C(C[n+]1cc(-c2ccc(F)cc2)n2c1CCC2)Nc1nc(-c2ccccc2)cs1,-24,-38,-8,11,2
Nc1nc(Cl)cc(Sc2ccc(F)cc2)n1,-11,-25,-19,0,-10
CCOC(=O)CN(C)C(=O)CCc1nnc(-c2ccsc2)o1,4,-26,-4,9,-2
CCCc1cc(NC(=O)CCl)n(-c2ccccc2)n1,1,15,-2,5,-5
Cc1ccc2cc(CCNC(=O)C(C)C)c(=O)[nH]c2c1C,16,7,-7,5,-9
Cn1nnnc1SCC(=O)N1CCc2ccccc2C1,59*,7,25,35,11
COc1ccc(CNc2nc(-c3cccnc3)nn2S(C)(=O)=O)cc1,3,17,1,8,1
O=C1c2cccnc2Oc2ccc(Cl)cc2N1Cc1ccc(F)cc1,44*,19,36,14,22
Cn1cc(Cl)c(-c2n[nH]c(=S)n2C2CCCCC2)n1,-18,19,1,-2,-3
CCN1CCc2c(OCc3ccc(C)cc3)cccc2C1=O,0,9,-5,9,-3
CCOc1ccc(NC(=O)CSC2=NCCN2)cc1,47*,20,5,13,10
CCCN(CCC)C(=O)CC(c1ccccc1)c1cc(Br)ccc1O (centres undefined),8,74*,-3,-2,-6
COCCCNC(=S)N1CCC(NC(=O)c2ccco2)CC1,-2,-24,0,3,-3
Fc1ccccc1N1CCN(C(c2cccs2)c2nnnn2CCc2ccccc2)CC1 (centres undefined),13,55*,0,11,-5
CC(=O)c1c(N2CCC(C(N)=O)CC2)nc(=S)n(-c2ccccc2)c1C,45*,12,14,22,9
O=C(N/N=C/c1c[nH]c2ccccc12)c1cc(-c2cccc3ccccc23)n[nH]1,25,-18,43*,-4,7
SMILES,hK5 inh,Calpain2 inh,Thrombin inh,FXIIa inh,FXIa inh 1536
CC1(C)C(C=C(Cl)Cl)C1C(=O)Nc1ccc([N+](=O)[O-])cc1 (centres undefined),-5,53*,-11,3,-4
O=C(CCCn1c(=O)[nH]c2ccc(Br)cc2c1=O)NCc1ccc(Cl)cc1,21,25,13,16,11
Cc1ccc(-c2cc(C(F)F)n3ncc(C(=O)N4CCN(c5cccc(C)c5C)CC4)c3n2)cc1,4,-19,3,1,12
Cc1ccc(S(=O)(=O)/N=C/c2ccco2)cc1,87*,12,104*,31,5
CCOC(=O)c1c(N)nn(C(C)=O)c1-c1ccccc1,86*,10,3,-1,-7
COc1ccc(N2CCN(c3nc(NC(C)(C)C)nc(N4CCCCC4)n3)CC2)cc1,-15,65*,11,4,4
CC1Cc2ccccc2N1C(=O)C1CCCN(S(=O)(=O)c2cccc3nsnc23)C1 (centres undefined),-11,55*,-6,0,-3
Cc1cc(C)cc(N=c2c([N+](=O)[O-])nn(-c3ccc4c(c3)OCCO4)n2O)c1,-17,-12,2,10,-1
O=C(COC(=O)c1ccc2c(=O)n3c(nc2c1)CCC3)Nc1ccc(OC(F)F)cc1,0,-30,-1,6,-3
O=C(CSc1ccccc1)N(c1ccc(Br)cc1)c1nccs1,-13,22,-9,10,4
Nc1nc(-c2ccco2)c(-c2ccco2)s1,-12,-59,4,18,7
Cc1ccccc1NC(=S)N(CCc1c(C)[nH]c2ccc(F)cc12)Cc1cccnc1,2,64*,-2,11,0
COc1ccc(NC(=O)C2CCC(=O)N2)cc1 (centres undefined),-16,-1,-14,12,3
Cc1cccc(C(=O)N2CCC(Cc3ccccc3)CC2)c1[N+](=O)[O-],-25,0,-4,7,0
O=C(NCc1ccccc1)C1=C[C@@H](c2coc3ccccc3c2=O)C[C@@H](OCCCCO)O1,6,17,41*,14,1
Cc1nc(SCC(=O)c2ccccc2)[nH]c(=O)c1Oc1ccc(Cl)cc1,64*,35,34,22,29
N#Cc1c(N)nc(Sc2ccc(Cl)cc2)c(C#N)c1-c1ccccc1Cl,-9,-11,-1,5,-6
Cc1onc(-c2ccccc2)c1C(=O)NCc1ccccn1,2,-13,-21,-6,0
Cc1ccc(C)c(Cn2c(CO)nc3ccccc32)c1,41*,4,17,-6,7
c1ccc2c(C3=NNC(=NC4CCCCC4)SC3)c[nH]c2c1,-18,75*,-5,-4,3
CS(=O)(=O)NCCCNc1ccc(C(F)(F)F)cc1[N+](=O)[O-],2,8,2,8,2
CC1=CCC2C(=O)N(C(C)c3ccccc3)C(=O)C2C1 (centres undefined),-6,-19,1,13,64*
COc1ccccc1CN(CC(=O)NCc1ccco1)C(=O)CNS(=O)(=O)c1ccc(C)cc1,-5,-11,56*,21,8
COc1ccc(/C=C/C(=O)NCC(=O)N/N=C(\C)Cc2ccccc2)cc1,4,5,3,10,4
COC(=O)C1=C(C)NC2=C(C(=O)CCC2)C1c1cccs1 (centres undefined),-8,-245,-1,-4,5
SMILES,hK5 inh,Calpain2 inh,Thrombin inh,FXIIa inh,FXIa inh 1536
Cc1nn(-c2ccccc2)c(N)c1C(O)(C(F)(F)F)C(F)(F)F,42*,22,26,24,5
Cc1ccc(CNC(=O)C2CCN(S(=O)(=O)N3CCC4(CC3)OCCO4)CC2)cc1,-13,3,-1,10,0
CS(=O)(=O)N1CCc2cc(NC(=O)c3ccc(Cl)cc3Cl)ccc21,7,50*,15,31,28
CC(C)OC(=O)c1cccc(NC(=O)CSc2nnc(N)s2)c1,37,26,18,103*,34
O=C(Oc1ccc2c(=O)c(Oc3ccc4ccccc4c3)coc2c1)c1cncc(Br)c1,-22,-22,-9,1,-2
Cc1ccc2c(c1)oc(=O)n2CC(=O)c1ccccc1,5,17,3,15,24
